Assay [1] is described as follows: Inhibition of calpain-10 in rabbit mitochondrial matrix fractions by spectrofluorimetry. Also on record: species or system Oryctolagus cuniculus. The procedure, abridged: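 Matrix fraction from Percoll/sucrose-purified rabbit renal cortical mitochondria, stored at -80°C. Matrix added to activity buffer, then inhibitor at various concentrations and sLLVY-AMC (50 µM); AMC hydrolysis followed spectrofluorometrically under linear conditions. IC50 from means of at least 3 separate experiments.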

For assay [2], the species on record is Oryctolagus cuniculus. The assay is described as follows: Inhibition of calpain-10 in rabbit mitochondrial matrix fractions at 1 uM preincubated for 5 mins in presence of 1 mM dithiothreitol by spectrofluorimetry. The procedure, abridged:
(§1)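 Rabbit renal mitochondrial matrix preincubated 15 min with inhibitor (1 µM), activity on sLLVY-AMC measured 5 min; then BME (1 mM) or DTT (1 mM) added for 5 min and AMC release monitored for another 5 min. Mean and SE, n ≥ 3.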

For assay [3], the species on record is Oryctolagus cuniculus. Description: Inhibition of calpain-10 in rabbit mitochondrial matrix fractions at 1 uM preincubated for 5 mins by spectrofluorimetry.
Assay [4] is filed under the species Oryctolagus cuniculus. Description: Inhibition of calpain-10 in rabbit mitochondrial matrix fractions at 1 uM preincubated for 5 mins in presence of 1 mM beta-mercaptoethanol by spectrofluorimetry. The procedure, abridged:
as §1

As usually defined, the IC50 is the concentration that inhibits the measured activity by half. Read a high IC50 as weaker potency in that assay. For orientation: inhibition means the relative decrease from the control value, in per cent.

Molecules are shown by their SMILES. Active and inactive are the calls of the source. The calls are words filed in the database; no cut-off is given here. Where a SMILES comes first, the peptide text is derived from it. The star is where a group is joined. X1 = COc1ccc(S*)cc1; SEt = CCS* Where only a bound is given, the exact number is not on record here.

Consider `CSC[C@H](N)C(=O)N[C@@H](Cc1ccc(O)cc1)C(=O)NCC(=O)N[C@@H](C)C(=O)N[C@@H](CCCCN)C(=O)O` (H-C(Me)YGAK-OH), for which the IC50 in assay [1] was more than 100 µM.

`CCSSC[C@H](N)C(=O)N[C@@H](Cc1ccc(O)cc1)C(=O)NCC(=O)N[C@@H](C)C(=O)N[C@@H](CCCCN)C(=O)O` (H-C(SEt)YGAK-OH) registered an IC50 in assay [1] of 2 µM.

For the compound `COc1ccc(SSC[C@H](N)C(=O)N[C@@H](Cc2ccc(O)cc2)C(=O)NCC(=O)N[C@@H](C)C(=O)N[C@@H](CCCCN)C(=O)O)cc1` (H-C(X1)YGAK-OH), half-maximal inhibition in assay [1] (IC50) was put at 0.06 µM.

In assay [1], `C[C@H](NC(=O)CNC(=O)[C@H](C)NC(=O)[C@@H](N)CS)C(=O)N[C@@H](CCCCN)C(=O)O` (H-CAGAK-OH) had an IC50 of 2 µM.

In assay [1], `CC(C)[C@H](NC(=O)[C@@H](N)CS)C(=O)NCC(=O)N[C@@H](C)C(=O)N[C@@H](CCCCN)C(=O)O` (H-CVGAK-OH) returned an IC50 of more than 40 µM.

In assay [1], `C[C@H](NC(=O)CNC(=O)[C@H](Cc1ccc(O)cc1)NC(=O)[C@@H](N)CS)C(=O)O` (H-CYGA-OH) returned a concentration for half-maximal inhibition (IC50) of more than 100 µM.

`C[C@H](NC(=O)CNC(=O)[C@H](Cc1ccc(O)cc1)NC(=O)[C@@H](N)CS)C(=O)N[C@@H](CCCCN)C(=O)O` (H-CYGAK-OH) showed an IC50 in assay [1] of 0.1 µM. The result in the assay filed under Oryctolagus cuniculus [2] and in the assay filed under Oryctolagus cuniculus [4] was inactive. For the same compound, the inhibition in the assay filed under Oryctolagus cuniculus [3] was found to be 90%.

Regarding `N=C(N)NCCC[C@H](NC(=O)CNC(=O)[C@H](Cc1ccc(O)cc1)NC(=O)[C@@H](N)CS)C(=O)N[C@@H](CCCCN)C(=O)O` (H-CYGRK-OH), the IC50 in assay [1] was found to be 0.24 µM.

For `N=C(N)NCCC[C@H](NC(=O)CNC(=O)[C@H](Cc1ccc(O)cc1)NC(=O)[C@@H](N)CS)C(=O)N[C@@H](CCCCN)C(=O)N[C@@H](CCCCN)C(=O)O` (H-CYGRKK-OH), in assay [1], the midpoint of inhibition, the IC50, lay at 0.29 µM.

`C[C@H](NC(=O)CNC(=O)[C@@H](N)Cc1ccc(O)cc1)C(=O)N[C@@H](CCCCN)C(=O)O` (H-YGAK-OH) registered an IC50 in assay [1] of more than 100 µM.

In the case of `CCCC[C@@H](C=O)NC(=O)[C@H](CC(C)C)NC(=O)OCc1ccccc1` [CALPEPTIN], the IC50 in assay [1] came to 0.004 µM.
